A selection: hits, their analogues and other compounds. The true share with any hit is near 2%.
M1 antag: human M1 muscarinic receptor antagonists, primary screen, CHO-K1 cells, Fluo-8 calcium fluorescence, 1536-well; Muscarinic acetylcholine receptor M1 (Homo sapiens), P11229; CHO-K1 hM1, ACh EC80 antagonist; actives 1.3% (n = 360,000); inhibition, % at 3 µM; AID 588852, 2011;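 active = percent inhibition above its own plate's cutoff, namely the mean of that plate's compound wells plus 3 SD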;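 note: peak over basal fluorescence ratio during 140 s after agonist addition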
Target sequence (P11229 whole entry, looked up): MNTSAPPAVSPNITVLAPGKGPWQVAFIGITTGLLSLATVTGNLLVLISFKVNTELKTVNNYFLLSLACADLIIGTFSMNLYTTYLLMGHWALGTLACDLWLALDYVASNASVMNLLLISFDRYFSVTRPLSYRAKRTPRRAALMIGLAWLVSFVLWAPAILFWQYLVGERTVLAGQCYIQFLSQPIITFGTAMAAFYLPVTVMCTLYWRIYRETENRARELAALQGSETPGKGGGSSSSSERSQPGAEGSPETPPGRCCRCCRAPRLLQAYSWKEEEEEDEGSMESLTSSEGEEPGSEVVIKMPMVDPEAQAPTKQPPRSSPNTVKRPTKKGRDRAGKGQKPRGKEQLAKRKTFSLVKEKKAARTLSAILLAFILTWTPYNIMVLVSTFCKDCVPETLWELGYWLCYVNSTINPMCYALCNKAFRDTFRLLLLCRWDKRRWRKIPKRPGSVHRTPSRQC
CHRM5 antagonist: human M5 muscarinic receptor antagonists, primary screen, CHO cells, Fluo-8 calcium fluorescence | actives 0.59% (n = 360,000) | Muscarinic acetylcholine receptor M5 (Homo sapiens), P08912 | inhibition, % at 3 µM | CHO-hM5 cells, ACh EC80;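 active = inhibition above a per-plate cutoff, the mean of that plate's test compounds plus 3 SD, cut at about 27% in these data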
M5 PAM: human M5 muscarinic receptor positive allosteric modulators, primary screen, CHO-K1 cells, Fluo-8 calcium fluorescence. activation, % at 3 µM. actives 0.3% (n = 360,000). CHO-K1 hM5, ACh EC20 PAM; 0% = ACh EC20, 100% = ACh EC100. Muscarinic acetylcholine receptor M5 (Homo sapiens), P08912;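 active = activation above the run cutoff, the mean activation of all test compounds plus 3 SD, cut at about 18% in these data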
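Probe or stimulus: acetylcholine, EC20 level; Assay system: human M5 receptor in CHO-K1 cells; Schedule: compound preincubation 140 s before EC20 acetylcholine addition; Technique: intracellular calcium via Fluo-8 fluorescence; Dosing: single-point, 3 µM nominal; Read-out basis: percent activation from peak-over-basal fluorescence ratio, scaled EC20-to-EC100 acetylcholine; Repeats: one well per compound, no replicates.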
M1 PAM: human M1 muscarinic receptor positive allosteric modulators, primary screen, CHO-K1 cells, Fluo-8 calcium fluorescence, 1536-well. CHO-K1 hM1, ACh EC20; 0% = ACh EC20, 100% = maximal ACh. Muscarinic acetylcholine receptor M1 (Homo sapiens), P11229. actives 0.088% (n = 360,000). activation, % at 3 µM; in the data active = activation above about 19%, passing the limit was not always enough
M5 ag: human M5 muscarinic receptor agonists, primary screen, CHO-K1 cells, Fluo-8 calcium fluorescence; Muscarinic acetylcholine receptor M5 (Homo sapiens), P08912; CHO-K1 hM5 cells; 0% DMSO wells, 100% maximal acetylcholine response; activation, % at 3 µM; actives 0.19% (n = 360,000); AID 624037, 2012;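 active = activation above the run's mean over test compounds plus 3 SD, cut at about 23% in these data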;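 note: signal is peak over basal fluorescence ratio across the kinetic read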
CHRM1 agonist: human M1 muscarinic receptor agonists, primary screen, Fluo-8 calcium fluorescence, CHO-K1 cells, HTS; Muscarinic acetylcholine receptor M1 (Homo sapiens), P11229; CHO-K1 hM1, agonist mode; 0% DMSO, 100% acetylcholine EC100; activation, % at 3 µM; actives 0.33% (n = 360,000); AID 588814, 2011;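 active = activation above the run's mean compound activation plus 3 SD, cut at about 16% in these data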;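 note: peak over basal fluorescence ratio within a 140 s kinetic read after compound addition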
Numbers stand for hits; – = inactive; · = no result shown; + = active, no number.

SMILES	M1 antag	CHRM5 antagonist	M5 PAM	M1 PAM	M5 ag	CHRM1 agonist
N#Cc1ccc[n+](CC(=O)c2ccc(Cl)cc2)c1	–	–	23	–	–	–
Cc1cc(C)cc(NC(=O)c2ccc(CSc3nnnn3C)cc2)c1	27.9	–	–	–	–	–
O=C(Nc1ccc(N2CCN(C(=O)c3ccccc3)CC2)c(Cl)c1)c1ccco1	–	–	–	–	–	–
CC(=O)Nc1ccc(NC(=O)Cn2cnc3c(nnn3Cc3ccc(F)cc3)c2=O)cc1	–	–	–	–	–	16.4
CC1CCCN(CCC(=O)Nc2ccc3c(c2)CCC3)C1 (stereo not given)	33	–	–	–	–	–
CN(C)CCN(Cc1ccccc1)c1ccnc(N(C)C)c1C#N	–	–	–	–	–	–
CN(C)S(=O)(=O)c1cccc(NC(=O)c2ccc(S(=O)(=O)N3CCCCC3)cc2)c1	27	–	–	–	–	–
O=c1c2ccccc2[nH]c(=S)n1CCN1CCCC1	–	–	–	–	–	–
Cc1cc(C)nc(SCC(=O)Nc2ccnc3ccccc23)n1	–	35.4	–	–	–	–
COc1ccc(N2CC(O)(c3ccc(F)cc3)[N+]3=C2CCCC3)cc1 (stereo not given)	47	–	–	–	–	–
CC(CCN1C(N(C)C)=NC[C@@H]1C)c1ccccc1 (stereo not given in full)	31	–	–	–	–	–
CCCCNc1ccc2c3c(cccc13)C(=O)N(CCCC)C2=O	90.3	97.0	–	–	591.4	295.9
Cc1c(O)cc2c(c1O)C(=O)CC(c1ccccc1)O2 (stereo not given)	102	84	–	–	47	58
FC(F)(F)Sc1ccc(NC(=S)NCc2ccccc2)cc1	39.7	28.4	–	–	–	–
O=C(c1ccco1)N1CCN(C2CN(Cc3ccc(F)cc3)S(=O)(=O)C2)CC1 (stereo not given)	–	–	–	–	–	–
O=Cc1ccc(N2CCCC2)c([N+](=O)[O-])c1	–	–	–	–	–	–
CCOC(=O)C1CCCN(C2CC(=O)N(c3cccc(C(F)(F)F)c3)C2=O)C1 (stereo not given)	40	–	–	–	–	65
O=C(O)CCC(=O)OCCN(Cc1ccc(Oc2ccc([N+](=O)[O-])cc2)cc1)C(=O)C(Cl)Cl	–	–	–	–	–	–
CN(C)c1nc(Cl)nc(NCCOc2ccccc2)n1	–	–	–	–	–	–
Cc1cccc([C@@H]2C[C@H]3CN(Cc4cccc(Cl)c4)C(=O)[C@]34CCCN24)n1	23.3	–	–	–	–	–
O=C1c2ccccc2CCc2ccccc21	–	–	–	–	–	–
CC(=O)c1cccc(NS(=O)(=O)c2ccc(NC(=O)N3CCCCC3)cc2)c1	36	–	–	–	–	–
CC(O)(c1cccc(F)c1)c1nc(-c2ccc(S(C)(=O)=O)cc2)cs1 (stereo not given)	–	–	–	–	–	–
CCC/C=C/c1ccc(CN2C(C(C)C)C(=O)N(Cc3cn(CCC4OCCO4)nn3)CCS2(=O)=O)cc1 (stereo not given)	–	–	–	–	–	–
O=C(CCl)N1c2ccccc2Oc2ccc3ccccc3c21	–	–	–	–	38	–
SMILES	M1 antag	CHRM5 antagonist	M5 PAM	M1 PAM	M5 ag	CHRM1 agonist
CC1c2cc3c(cc2CCN1CC(=O)Nc1ccc(S(=O)(=O)N2CCCC2)cc1)OCCCO3 (stereo not given)	102	–	–	–	–	–
S=C(NCc1ccncc1)Nc1ccc(Cl)c(Cl)c1	–	–	–	–	–	–
CC[N+]1(C)CCC(=C2c3ccccc3CC(=O)c3sccc32)CC1 (stereo not given)	98.3	98.8	–	–	–	–
COC(=O)c1ccc(CN2CCCC(CNC(=O)Cc3ccc(OC)cc3)C2)cc1 (stereo not given)	–	–	–	–	–	30
CCOC(=O)C1CCCN(C2CC(=O)N(c3ccccc3)C2=O)C1 (stereo not given)	–	–	–	–	–	–
CCOC(=O)C1CCCN(C2CC(=O)N(c3ccc(C)c(C)c3)C2=O)C1 (stereo not given)	–	–	–	–	–	–
CSc1ccc(CN2CCC(C)(Oc3cccc(C#N)c3)C2)cc1 (stereo not given)	36	–	–	–	–	–
COc1ccc(-c2cn3cccnc3n2)cc1F	–	–	18	–	–	–
COc1cc(OC)cc(C(=O)Nc2ccccc2C(=O)NCc2cccnc2)c1	–	28	–	–	–	–
CN(Cc1ccccc1)C(=O)CN1CCN(C(c2ccccc2)c2ccccc2)CC1	85.6	–	–	–	–	–
O=C(Nc1ccccc1C(F)(F)F)N1CCN(C(c2ccccc2)c2ccccc2)CC1	44	30	–	–	–	–
COc1cc(-c2cnc3c(NC(C)=O)cc(-c4cccc(C(=O)NCCO)c4)cn23)cc(OC)c1OC	–	–	–	–	–	–
COc1ccc(C(Cl)=C(C=O)c2ccc(OC)c(OC)c2)cc1OC	–	–	–	–	–	17.5
COc1ccc(-c2coc3cc(OC(C)=O)ccc3c2=S)cc1	–	–	–	–	–	–
CCCCCCCCCC[n+]1cccc(C(=O)N(CC)CC)c1	42.2	–	–	–	–	–
Cc1ccccc1S(=O)(=O)c1c(C)cc(C)n(C(C)C)c1=O	–	–	22	–	–	–
CCN1CCN(Cc2cccc(Oc3ccc(Cl)cc3)c2)CC1	54	–	–	–	–	–
COCCCn1c(SCC(=O)NC2CCS(=O)(=O)C2)nnc1-c1ccc(Cl)cc1 (stereo not given)	–	–	–	–	–	–
C[C@@H]1CN([C@H](C)CO)C(=O)CCCn2nncc2CO[C@H]1CN(C)S(=O)(=O)c1cccc(F)c1	–	–	–	–	–	–
COc1cc(/C=N\n2nnnc2N)ccc1OCc1ccc(F)cc1	+	–	–	–	–	–
Cc1ccccc1CN(C)CCc1ccccn1	–	–	–	–	–	–
OCC1(Cc2ccccc2F)CCCN(CCc2ccccc2)C1 (stereo not given)	31.1	–	–	–	–	–
O=C(CSc1ccc(-c2ccccn2)nn1)NCc1ccccc1	37	–	–	–	–	–
COc1ccccc1-c1cnc(C(O)c2cc(Cl)cc(Cl)c2)[nH]1 (stereo not given)	–	–	–	–	–	–
